Our source for the Activity and Emax values is ChEMBL document CHEMBL4354843, “Structure-Based Design of a Potent and Selective Covalent Inhibitor for SRC Kinase That Targets a P-Loop Cysteine” (J Med Chem, 2020).

The structures appear in SMILES notation.

The target in experiment [1] is Mitogen-activated protein kinase 6 (Homo sapiens) (UniProt Q16659). The experiment can be described thus: Binding affinity to wild-type human partial length ERK3 (M1 to P413 residues) expressed in bacterial expression system assessed as residual binding level at 1 uM by Kinomescan method relative to control.
The next experiment deals with MDA-MB-231. The experiment can be described thus: Antiproliferative activity against human MDA-MB-231 cells assessed as reduction in cell viability incubated for 72 hrs by cell-titer glo assay relative to control. It counts as functional. A digest of the protocol: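 Cells seeded at 2000 cells/well, dosed next day with a range of concentrations (DMSO 0.2% as control), 72 h exposure, viability read by CellTiter-Glo luminescence. Dose–response curves and GR values derived with the online GR calculator. Two independent experiments, each in technical triplicate.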

Experiment [2] addresses SRSF protein kinase 2 (Homo sapiens) (UniProt P78362). Briefly: Binding affinity to wild-type human full length SRPK2 (M1 to S686 residues) expressed in bacterial expression system assessed as residual binding level at 1 uM by Kinomescan method relative to control.
The target of experiment [3] is Mitogen-activated protein kinase kinase kinase 10 (Homo sapiens) (UniProt Q02779). Briefly: Binding affinity to wild-type human partial length MLK2 (V52 to W380 residues) expressed in bacterial expression system assessed as residual binding level at 1 uM by Kinomescan method relative to control.
In experiment [4] the target is Tyrosine-protein kinase receptor UFO (Homo sapiens) (UniProt P30530). Briefly: Binding affinity to wild-type human partial length AXL (R497 to Y821 residues) expressed in bacterial expression system assessed as residual binding level at 1 uM by Kinomescan method relative to control.
The target in experiment [5] is Dual serine/threonine and tyrosine protein kinase (Homo sapiens) (UniProt Q6XUX3). The experiment can be described thus: Binding affinity to wild-type human full length RIPK5 (M1 to T929 residues) expressed in mammalian expression system assessed as residual binding level at 1 uM by Kinomescan method relative to control. A digest of the protocol:
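Active-site-directed competition binding screen across a 468-kinase panel, run with the test compound at 1 μM. The read-out is the kinase signal remaining relative to a DMSO control, reported as a percentage. […]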

Experiment [6] has as its target NUAK family SNF1-like kinase 1 (Homo sapiens) (UniProt O60285). Briefly: Binding affinity to wild-type human partial length ARK5 (E25 to I332 residues) expressed in bacterial expression system assessed as residual binding level at 1 uM by Kinomescan method relative to control.
Experiment [7] has as its target Tyrosine-protein kinase Tec (Homo sapiens) (UniProt P42680). The experiment can be described thus: Binding affinity to wild-type human partial length TEC (L341 to D620 residues) expressed in bacterial expression system assessed as residual binding level at 1 uM by Kinomescan method relative to control.
Experiment [8] has as its target Mitogen-activated protein kinase kinase kinase 6 (Homo sapiens) (UniProt O95382). The experiment can be described thus: Binding affinity to wild-type human partial length ASK2 (M278 to R972 residues) expressed in mammalian expression system assessed as residual binding level at 1 uM by Kinomescan method relative to control. A digest of the protocol: (§1)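 KinomeScan, an active site-directed competition binding panel of 468 kinases. The test compound was at 1 μM. The readout is remaining kinase binding as a percentage of the DMSO control. Scores above 35% were treated as weak binding and not listed.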

For experiment [9], the target named is Phosphatidylinositol 4,5-bisphosphate 3-kinase catalytic subunit beta isoform (Homo sapiens) (UniProt P42338). The experiment can be described thus: Binding affinity to wild-type human partial length PIK3CB (P118 to S1070 residues) expressed in mammalian expression system assessed as residual binding level at 1 uM by Kinomescan method relative to control.

Experiment [10] deals with Phosphatidylinositol 5-phosphate 4-kinase type-2 beta (Homo sapiens) (UniProt P78356). Briefly: Binding affinity to wild-type human full length PIP5K2B (M1 to T416 residues) expressed in bacterial expression system assessed as residual binding level at 1 uM by Kinomescan method relative to control. A digest of the protocol: as §1
Experiment [11] addresses Serine/threonine-protein kinase SIK3 (Homo sapiens) (UniProt Q9Y2K2). The experiment can be described thus: Binding affinity to wild-type human partial length QSK (A90 to L395 residues) expressed in mammalian expression system assessed as residual binding level at 1 uM by Kinomescan method relative to control. Summed up: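 Active-site-directed competition binding panel of 468 kinases (KinomeScan), compound at 1 μM. The read-out is kinase remaining bound, given as a percentage of the DMSO control. […]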

For experiment [12], the target named is Serine/threonine-protein kinase Nek6 (Homo sapiens) (UniProt Q9HC98). Briefly: Binding affinity to wild-type human full length NEK6 (M8 to T313 residues) expressed in bacterial expression system assessed as residual binding level at 1 uM by Kinomescan method relative to control. Summed up:
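Active-site-directed competition binding panel (KinomeScan) covering 468 kinases. Test agent was screened at 1 μM. The read-out is the remaining kinase signal expressed relative to a DMSO control. Scores above 35%, taken as weak binding, were not reported.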

The subject of experiment [13] is Receptor-type tyrosine-protein kinase FLT3 (Homo sapiens), P36888 [N841I]. The experiment can be described thus: Binding affinity to human partial length FLT3 N841I mutant (V592 to Y969 residues) expressed in bacterial expression system assessed as residual binding level at 1 uM by Kinomescan method relative to control. A digest of the protocol: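 KinomeScan active site-directed competition binding panel (468 kinases), compound tested at 1 μM. Result expressed as remaining kinase signal versus DMSO control (percent of control).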

Experiment [14] concerns the target Death-associated protein kinase 3 (Homo sapiens) (UniProt O43293). Briefly: Binding affinity to wild-type human partial length DAPK3 (M1 to A277 residues) expressed in bacterial expression system assessed as residual binding level at 1 uM by Kinomescan method relative to control.
In experiment [15] the target is Homeodomain-interacting protein kinase 4 (Homo sapiens) (UniProt Q8NE63). Briefly: Binding affinity to wild-type human partial length HIPK4 (M1 to V384 residues) expressed in bacterial expression system assessed as residual binding level at 1 uM by Kinomescan method relative to control.
Experiment [16] has as its target Cyclin-dependent kinase 4/cyclin D1 (Homo sapiens) (UniProt P11802+P24385). Briefly: Binding affinity to wild-type human full length CDK4/cyclinD1 (M1 to E303 residues) expressed in mammalian expression system assessed as residual binding level at 1 uM by Kinomescan method relative to control. A digest of the protocol:
(§2)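 Active-site-directed KinomeScan competition binding panel covering 468 kinases, compound tested at 1 μM. Each readout is the kinase signal remaining with compound, expressed as a percentage of the DMSO control. […]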

Experiment [17] concerns the target Calcium/calmodulin-dependent protein kinase type 1 (Homo sapiens) (UniProt Q14012). The experiment can be described thus: Binding affinity to wild-type human full length CAMK1 (M1 to L370 residues) expressed in bacterial expression system assessed as residual binding level at 1 uM by Kinomescan method relative to control. A digest of the protocol: as §2
Experiment [18] concerns the target Myosin-IIIa (Homo sapiens) (UniProt Q8NEV4). Briefly: Binding affinity to wild-type human partial length MYO3A (M1 to K338 residues) expressed in bacterial expression system assessed as residual binding level at 1 uM by Kinomescan method relative to control.

Sequence of Tyrosine-protein kinase Tec (Homo sapiens) (P42680 whole entry, the tested form may be a part): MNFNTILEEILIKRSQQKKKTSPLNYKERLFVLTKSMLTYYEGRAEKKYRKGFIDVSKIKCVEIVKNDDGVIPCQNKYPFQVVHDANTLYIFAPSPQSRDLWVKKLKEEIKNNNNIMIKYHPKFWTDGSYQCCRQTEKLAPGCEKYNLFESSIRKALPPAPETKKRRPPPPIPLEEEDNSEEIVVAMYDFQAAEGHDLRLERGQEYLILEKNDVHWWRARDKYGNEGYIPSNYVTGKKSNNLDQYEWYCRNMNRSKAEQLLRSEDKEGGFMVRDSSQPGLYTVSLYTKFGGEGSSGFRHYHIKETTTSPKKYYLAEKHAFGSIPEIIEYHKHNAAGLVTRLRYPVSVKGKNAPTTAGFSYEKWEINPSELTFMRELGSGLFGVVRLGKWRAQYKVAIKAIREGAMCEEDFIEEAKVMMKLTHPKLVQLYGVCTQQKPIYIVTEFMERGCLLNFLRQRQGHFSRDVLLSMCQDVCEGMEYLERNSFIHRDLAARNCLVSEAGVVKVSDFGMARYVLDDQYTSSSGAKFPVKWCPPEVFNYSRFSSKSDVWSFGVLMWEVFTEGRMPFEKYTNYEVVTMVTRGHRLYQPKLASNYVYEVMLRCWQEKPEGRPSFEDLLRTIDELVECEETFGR
Sequence of Death-associated protein kinase 3 (Homo sapiens) (O43293 whole entry, looked up, the tested form may be a part): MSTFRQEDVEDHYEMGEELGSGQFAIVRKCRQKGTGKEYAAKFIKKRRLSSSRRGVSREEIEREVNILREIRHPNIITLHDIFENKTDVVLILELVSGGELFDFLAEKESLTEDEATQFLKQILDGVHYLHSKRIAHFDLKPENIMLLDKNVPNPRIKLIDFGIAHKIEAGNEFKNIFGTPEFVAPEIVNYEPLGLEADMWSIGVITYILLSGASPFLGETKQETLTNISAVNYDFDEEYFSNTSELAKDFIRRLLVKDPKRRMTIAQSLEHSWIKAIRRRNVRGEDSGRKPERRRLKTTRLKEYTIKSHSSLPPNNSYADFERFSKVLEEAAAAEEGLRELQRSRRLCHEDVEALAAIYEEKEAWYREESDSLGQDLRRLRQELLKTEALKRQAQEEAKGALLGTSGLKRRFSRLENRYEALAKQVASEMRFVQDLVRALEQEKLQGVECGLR
Sequence of NUAK family SNF1-like kinase 1 (Homo sapiens) (O60285 whole entry, the tested form may be a part): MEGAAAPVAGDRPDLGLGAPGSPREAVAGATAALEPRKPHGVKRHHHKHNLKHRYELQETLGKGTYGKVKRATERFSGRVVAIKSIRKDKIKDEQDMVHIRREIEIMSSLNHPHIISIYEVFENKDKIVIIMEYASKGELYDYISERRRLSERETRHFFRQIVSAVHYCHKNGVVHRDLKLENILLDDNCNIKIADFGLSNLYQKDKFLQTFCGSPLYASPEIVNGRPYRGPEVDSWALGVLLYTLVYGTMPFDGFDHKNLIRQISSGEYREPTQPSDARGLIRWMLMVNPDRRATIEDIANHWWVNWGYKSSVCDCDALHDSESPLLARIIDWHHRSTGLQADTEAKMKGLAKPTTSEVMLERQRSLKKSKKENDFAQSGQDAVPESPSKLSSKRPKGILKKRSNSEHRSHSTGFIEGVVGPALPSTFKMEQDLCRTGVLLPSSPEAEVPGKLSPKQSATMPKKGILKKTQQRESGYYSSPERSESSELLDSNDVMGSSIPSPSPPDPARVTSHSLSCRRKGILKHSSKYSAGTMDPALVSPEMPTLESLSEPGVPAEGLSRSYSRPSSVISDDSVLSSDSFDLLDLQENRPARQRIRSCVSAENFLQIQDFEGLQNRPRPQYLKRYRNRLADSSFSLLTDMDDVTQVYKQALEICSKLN
Sequence of Dual serine/threonine and tyrosine protein kinase (Homo sapiens) (Q6XUX3 whole entry, the tested form may be a part): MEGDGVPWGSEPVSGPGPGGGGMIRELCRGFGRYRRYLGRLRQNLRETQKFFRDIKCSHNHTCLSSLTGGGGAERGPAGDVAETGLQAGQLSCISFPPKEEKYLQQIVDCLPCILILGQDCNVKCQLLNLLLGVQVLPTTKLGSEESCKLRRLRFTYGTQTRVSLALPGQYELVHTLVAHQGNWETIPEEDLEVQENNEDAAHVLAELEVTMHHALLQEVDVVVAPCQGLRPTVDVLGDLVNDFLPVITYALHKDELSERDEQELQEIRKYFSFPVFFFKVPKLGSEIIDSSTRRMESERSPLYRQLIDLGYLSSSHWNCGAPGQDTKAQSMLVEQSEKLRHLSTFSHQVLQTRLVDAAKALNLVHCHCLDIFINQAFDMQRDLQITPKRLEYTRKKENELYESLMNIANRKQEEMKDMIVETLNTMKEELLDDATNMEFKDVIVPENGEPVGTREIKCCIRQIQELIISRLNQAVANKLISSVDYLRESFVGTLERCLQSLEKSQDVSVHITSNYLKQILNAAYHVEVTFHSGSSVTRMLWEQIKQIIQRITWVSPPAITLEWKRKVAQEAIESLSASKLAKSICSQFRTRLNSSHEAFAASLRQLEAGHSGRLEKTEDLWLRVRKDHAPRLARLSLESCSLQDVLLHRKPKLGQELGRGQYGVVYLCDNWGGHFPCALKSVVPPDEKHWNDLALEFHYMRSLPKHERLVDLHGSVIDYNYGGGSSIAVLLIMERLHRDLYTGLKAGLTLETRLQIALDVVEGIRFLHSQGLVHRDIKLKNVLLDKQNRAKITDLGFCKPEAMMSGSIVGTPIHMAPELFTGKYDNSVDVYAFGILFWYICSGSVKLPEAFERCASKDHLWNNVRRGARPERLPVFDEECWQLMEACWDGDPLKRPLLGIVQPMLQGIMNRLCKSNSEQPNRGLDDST
Sequence of Homeodomain-interacting protein kinase 4 (Homo sapiens) (Q8NE63 whole entry, the tested form may be a part): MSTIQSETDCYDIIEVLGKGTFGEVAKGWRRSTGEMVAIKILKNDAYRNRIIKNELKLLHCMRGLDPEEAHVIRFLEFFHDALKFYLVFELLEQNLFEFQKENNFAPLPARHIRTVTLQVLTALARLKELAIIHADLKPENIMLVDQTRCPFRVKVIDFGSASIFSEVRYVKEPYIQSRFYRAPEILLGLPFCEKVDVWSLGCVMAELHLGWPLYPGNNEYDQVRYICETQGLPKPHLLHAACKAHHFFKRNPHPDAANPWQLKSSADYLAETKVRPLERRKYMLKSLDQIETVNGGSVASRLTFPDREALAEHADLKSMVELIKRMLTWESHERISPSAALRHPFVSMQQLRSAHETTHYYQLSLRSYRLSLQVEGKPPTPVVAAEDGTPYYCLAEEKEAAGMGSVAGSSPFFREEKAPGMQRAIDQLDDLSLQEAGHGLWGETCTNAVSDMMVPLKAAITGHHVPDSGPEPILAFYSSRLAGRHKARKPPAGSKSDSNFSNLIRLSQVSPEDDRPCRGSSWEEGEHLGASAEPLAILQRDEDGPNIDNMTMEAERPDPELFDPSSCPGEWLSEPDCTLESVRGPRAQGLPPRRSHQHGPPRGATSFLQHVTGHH
Sequence of Calcium/calmodulin-dependent protein kinase type 1 (Homo sapiens) (Q14012 whole entry, looked up, the tested form may be a part): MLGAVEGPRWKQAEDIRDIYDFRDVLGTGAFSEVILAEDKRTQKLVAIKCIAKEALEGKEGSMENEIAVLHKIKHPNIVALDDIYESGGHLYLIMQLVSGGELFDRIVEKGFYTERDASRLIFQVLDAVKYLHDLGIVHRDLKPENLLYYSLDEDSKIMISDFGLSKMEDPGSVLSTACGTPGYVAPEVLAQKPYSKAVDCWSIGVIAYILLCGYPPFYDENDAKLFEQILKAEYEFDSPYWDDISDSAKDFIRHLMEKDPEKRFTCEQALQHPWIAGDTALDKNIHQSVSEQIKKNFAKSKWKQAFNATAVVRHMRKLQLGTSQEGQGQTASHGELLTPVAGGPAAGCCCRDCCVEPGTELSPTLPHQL
Sequence of Mitogen-activated protein kinase 6 (Homo sapiens) (Q16659 whole entry, the tested form may be a part): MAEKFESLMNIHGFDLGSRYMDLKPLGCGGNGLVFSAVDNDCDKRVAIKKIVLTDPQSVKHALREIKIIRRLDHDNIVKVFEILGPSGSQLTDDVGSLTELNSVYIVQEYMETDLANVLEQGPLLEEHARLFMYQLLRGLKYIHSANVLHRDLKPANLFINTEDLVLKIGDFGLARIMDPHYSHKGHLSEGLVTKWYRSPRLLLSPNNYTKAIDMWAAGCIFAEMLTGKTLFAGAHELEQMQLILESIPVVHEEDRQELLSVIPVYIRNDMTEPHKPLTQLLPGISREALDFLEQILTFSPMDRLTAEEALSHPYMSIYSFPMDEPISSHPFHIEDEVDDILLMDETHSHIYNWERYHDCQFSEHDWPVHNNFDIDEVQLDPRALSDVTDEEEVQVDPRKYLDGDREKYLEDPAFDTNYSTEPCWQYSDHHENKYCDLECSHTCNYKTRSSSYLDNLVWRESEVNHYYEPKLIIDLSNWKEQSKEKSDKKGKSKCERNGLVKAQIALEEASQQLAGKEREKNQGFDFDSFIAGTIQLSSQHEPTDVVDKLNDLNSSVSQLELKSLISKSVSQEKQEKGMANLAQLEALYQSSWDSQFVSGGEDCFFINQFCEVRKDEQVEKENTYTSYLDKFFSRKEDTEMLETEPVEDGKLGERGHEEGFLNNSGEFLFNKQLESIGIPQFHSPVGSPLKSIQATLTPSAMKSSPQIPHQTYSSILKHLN
Sequence of Phosphatidylinositol 5-phosphate 4-kinase type-2 beta (Homo sapiens) (P78356 whole entry, the tested form may be a part): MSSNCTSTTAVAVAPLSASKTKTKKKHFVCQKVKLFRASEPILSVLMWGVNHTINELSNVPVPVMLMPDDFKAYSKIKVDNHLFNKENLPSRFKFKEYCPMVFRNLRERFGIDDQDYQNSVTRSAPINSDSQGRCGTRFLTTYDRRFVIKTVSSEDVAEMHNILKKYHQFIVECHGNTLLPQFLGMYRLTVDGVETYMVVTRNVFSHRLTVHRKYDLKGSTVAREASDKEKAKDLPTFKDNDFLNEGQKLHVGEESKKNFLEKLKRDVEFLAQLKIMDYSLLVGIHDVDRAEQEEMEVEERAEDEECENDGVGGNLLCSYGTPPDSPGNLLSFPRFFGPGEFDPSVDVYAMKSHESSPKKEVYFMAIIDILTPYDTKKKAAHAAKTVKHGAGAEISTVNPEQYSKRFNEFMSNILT

As for `C=CC(=O)Nc1ccccc1Nc1nc(Nc2ccc(N3CCN(C)CC3)cc2)ncc1C(=O)Nc1c(C)cccc1Cl`, the Activity in [1], in experiment [2], in [3], in [4], in experiment [5] and in experiment [6] was 100% throughout. Further, the Activity in experiment [7] came out at 95%; in experiment [8], 64%; in experiment [9], 100%; in experiment [10], 99%; in experiment [11] it was 69%; in experiment [12], 100%. In addition, the Activity in experiment [13], in [14], in experiment [15], in experiment [16], in experiment [17] and in experiment [18] was 100% each time. In addition, the Emax with MDA-MB-231 was -0.4.
